Source: ChEMBL document CHEMBL3272008, “Synthesis and biological actions of 2-substituted quinolizidines” (J Med Chem, 1976)
Active and inactive are the calls of the source. No cut-off for these calls is given here.

What was measured:
Rattus norvegicus [1] = assay: Depression of motor activity in Wistar rat at 50 mg/kg, ip after 1 to 5 hrs; assay type: functional, organism-based; parameters: dose 50 mg/kg
Procedure, shortened: (§1)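 Male Wistar rats (175–225 g) dosed ip (vehicle dilute NaH2PO4 in water). Gross behaviour observed; respiratory rate, heart rate, rectal temperature and pupil size measured. Three treated rats per dose compared with one control.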

Rattus norvegicus [2] = assay: Reduction in respiratory rate in Wistar rat at 50 mg/kg, ip; assay type: functional, organism-based; parameters: dose 50 mg/kg; procedure, shortened: as §1
Mus musculus [3] = assay: Depression of forced motor activity in Swiss-Webster mouse at 100 mg/kg, ip after 30 mins by rotarod test relative to control; assay type: functional; conditions: route intraperitoneal
Procedure, shortened: (§2)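 Rotarod in mice: rod at 4 rpm for 30 sec, 6 rpm next 30 sec, then stepped up every 30 sec (max 50 rpm) until fall. Six mice at a time, four trials (two per day, 4–6 hr apart, two consecutive days); vehicle or compound ip 30 min before fourth trial. Time on rod as % of control; Student's t test, p < 0.05.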

Mus musculus [4] = assay: Depression of forced motor activity in Swiss-Webster mouse at 50 mg/kg, ip after 30 mins by rotarod test relative to control; assay type: functional; conditions: route intraperitoneal
Procedure, shortened: (§3)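 Mice were dosed ip with vehicle or compound dissolved in a minimum of 1.5 M NaH2PO4 and diluted with water. On the rotarod, speed was 4 rpm for 30 sec, then 6 rpm for 30 sec, then increased every 30 sec up to a maximum of 50 rpm until the fall. Each mouse had four trials, two per day on two consecutive days, spaced 4–6 hr apart. The fourth trial was run 30 min after dosing. The read-out was trial time (sec) as % of control, with significance by Student's t test (p < 0.05).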

Mus musculus [5] = assay: Depression of forced motor activity in Swiss-Webster mouse at 25 mg/kg, ip after 30 mins by rotarod test relative to control; assay type: functional; conditions: route intraperitoneal; procedure, shortened: as §3
Mus musculus [6] = assay: Depression of spontaneous motor activity in Swiss-Webster mouse at 25 mg/kg, ip by photocell cage test relative to control; assay type: functional; conditions: route intraperitoneal
Procedure, shortened: (§4)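 Compound was dissolved in minimal 1.5 M NaH2PO4, diluted with water and given ip. Two mice given the same dose went into each of three photocell actophotometer cages 10 min after the rotarod test started. Counts were taken over 15 min, starting 5 min after placement. A factorial design across cages cancelled differences between units. Results were given as % of control, with significance by Student's t test (p < 0.05).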

[7] = Acute toxicity in ip dosed Swiss-Webster mouse administered as single dose after 7 days; assay type: organism-based; conditions: in vivo
Procedure, shortened: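 Mice given a single ip dose at each of four dose levels; lethality followed over 7 days; LD50 with 95% confidence limits estimated by the method of Weil. Compounds dissolved in minimal 1.5 M NaH2PO4, diluted with water; haloperidol in minimal 50% (w/v) tartaric acid-water.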

Rattus norvegicus [8] = assay: Reduction in heart rate in Wistar rat at 50 mg/kg, ip; assay type: functional, organism-based; parameters: dose 50 mg/kg; procedure, shortened: as §1
Mus musculus [9] = assay: Depression of spontaneous motor activity in Swiss-Webster mouse at 50 mg/kg, ip by photocell cage test relative to control; assay type: functional; conditions: route intraperitoneal; procedure, shortened: as §4
Mus musculus [10] = assay: Depression of spontaneous motor activity in Swiss-Webster mouse at 100 mg/kg, ip by photocell cage test relative to control; assay type: functional; conditions: route intraperitoneal
Procedure, shortened: (§5)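 Spontaneous activity in three photocell cages: two mice given the same ip dose placed per cage 10 min after rotarod start; 15-min count begun 5 min after placement. Each dose run in factorial design across all three cages to offset unit sensitivity. Counts expressed as % of control; Student's t test, p < 0.05.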

Rattus norvegicus [11] = assay: Reduction in body temperature in Wistar rat at 50 mg/kg, ip relative to control; assay type: functional; conditions: route intraperitoneal; procedure, shortened: as §1
Rattus norvegicus [12] = assay: Reduction in ptosis in Wistar rat at 50 mg/kg, ip after 1 to 5 hrs; assay type: functional, organism-based; parameters: dose 50 mg/kg; procedure, shortened: as §1
Rattus norvegicus [13] = assay: Increase in pupil size in Wistar rat at 50 mg/kg, ip; assay type: functional, organism-based; parameters: dose 50 mg/kg; procedure, shortened: as §1
Mus musculus [14] = assay: Depression of spontaneous motor activity in ip dosed Swiss-Webster mouse by photocell cage test relative to control; assay type: functional, organism-based; procedure, shortened: as §4
Mus musculus [15] = assay: Depression of forced motor activity in ip dosed Swiss-Webster mouse after 30 mins by rotarod test relative to control; assay type: functional, organism-based; procedure, shortened: as §3
Mus musculus [16] = assay: Depression of spontaneous motor activity in Swiss-Webster mouse at 12.5 mg/kg, ip by photocell cage test relative to control; assay type: functional; conditions: route intraperitoneal; procedure, shortened: as §4
Mus musculus [17] = assay: Depression of forced motor activity in Swiss-Webster mouse at 12.5 mg/kg, ip after 30 mins by rotarod test relative to control; assay type: functional; conditions: route intraperitoneal; procedure, shortened: as §3
Rattus norvegicus [18] = species: Rattus norvegicus; assay: Increase in heart rate in Wistar rat; assay type: functional, organism-based; procedure, shortened: as §1
Mus musculus [19] = assay: Depression of spontaneous motor activity in Swiss-Webster mouse at 10 mg/kg, ip by photocell cage test relative to control; assay type: functional; conditions: route intraperitoneal; procedure, shortened: as §5
Mus musculus [20] = assay: Depression of spontaneous motor activity in Swiss-Webster mouse at 5 mg/kg, ip by photocell cage test relative to control; assay type: functional; conditions: route intraperitoneal; procedure, shortened: as §5
Rattus norvegicus [21] = species: Rattus norvegicus; assay: Reduction in respiration rate in Wistar rat; assay type: functional, organism-based; procedure, shortened: as §1
Mus musculus [22] = assay: Depression of forced motor activity in Swiss-Webster mouse at 5 mg/kg, ip after 30 mins by rotarod test relative to control; assay type: functional; conditions: route intraperitoneal; procedure, shortened: as §2
Mus musculus [23] = assay: Depression of forced motor activity in Swiss-Webster mouse at 10 mg/kg, ip after 30 mins by rotarod test relative to control; assay type: functional; conditions: route intraperitoneal; procedure, shortened: as §2
Rattus norvegicus [24] = assay: Increase in motor activity in Wistar rat at 5 to 30 mg/kg, ip; assay type: functional, organism-based; procedure, shortened: as §1

Row | Compound | Activity (Mus musculus [4]) [%] | Activity (Mus musculus [5]) [%] | Activity (Mus musculus [6]) [%] | LD50 at 168 h [7] [mg/kg] | Activity (Mus musculus [9]) [%] | Activity (Mus musculus [14]) | Activity (Mus musculus [16]) [%] | Activity (Mus musculus [17]) [%] | also measured
1 | O[C@]1(c2ccc(Cl)cc2)CCN2CCCCC2C1 (some centres not stated) | 26.7 | 71.3 | 19.4 | 229 | 18.1 | Dose-dependent effect | – | – | Activity (Rattus norvegicus [1]): Active; Activity (Rattus norvegicus [2]): Active; Activity (Mus musculus [3]): 9.7%; Activity (Rattus norvegicus [8]): Active; Activity (Mus musculus [10]): 2.6%; T (Rattus norvegicus [11]): 1 °C; Activity (Rattus norvegicus [12]): Active; Activity (Rattus norvegicus [13]): Active; Activity (Mus musculus [15]): Dose-dependent effect
2 | O[C@]1(c2ccc(C(F)(F)F)cc2)CCN2CCCCC2C1 (single isomer, unassigned) | 31.5 | 100.6 | 39.3 | 125 | 17.5 | Dose-dependent effect | 90 | 115.2 | –
3 | O[C@]1(c2cccc(Cl)c2)CCN2CCCCC2C1 (single isomer, unassigned) | 34.3 | 83.6 | 89.9 | 134 | 74.3 | – | – | 88.6 | –
4 | O[C@]1(c2cccc(C(F)(F)F)c2)CCN2CCCCC2C1 (single isomer, unassigned) | 56.6 | 98.1 | 45.1 | 137 | 35.4 | Dose-dependent effect | 70.3 | 107.2 | –
5 | O[C@@]1(c2ccc(Cl)cc2)CCN2CCCCC2C1 (single isomer, unassigned) | – | 87.6 | 22.5 | 67.5 | – | – | – | – | Activity (Rattus norvegicus [18]): Active; Activity (Mus musculus [19]): 439.6%; Activity (Mus musculus [20]): 526.8%; Activity (Rattus norvegicus [21]): Active; Activity (Mus musculus [22]): 105.9%; Activity (Mus musculus [23]): 101.9%; Activity (Rattus norvegicus [24]): inactive
